Assay results gathered from unrelated publications.
Lines come from different studies, so protocols differ.
TACR2: Substance-K receptor (TACR2, Homo sapiens, UniProt P21452)
Dipeptidyl peptidase 8: Dipeptidyl peptidase 8 (Homo sapiens, UniProt Q6V1X1)
PRKCA: Protein kinase C alpha type (PRKCA, Homo sapiens, UniProt P17252)
HDAC8: Histone deacetylase 8 (HDAC8, Homo sapiens, UniProt Q9BY41)

c1ccc(C(NCCNC(c2ccccc2)c2ccccc2)c2ccccc2)cc1 — inhibition (TACR2; cell-free assay; 10 µM): 40%
CCN(CC)CCCC[C@H](NC(=O)[C@H](CC(C)C)NC(=O)[C@H](C)NC(=O)[C@H](Cc1ccccc1)NC(=O)c1ccc(C(C)(C)C)cc1)C(=O)N[C@@H](CO)C(=O)OC — inhibition (Mu-type opioid receptor (OPRM1, Homo sapiens, UniProt P35372); ligand displacement, radioligand; 10 µM): 51%
N#Cc1ccc(NCCNCC(=O)N2N=CCC2C#N)nc1 (stereo not drawn) — inhibition (Dipeptidyl peptidase 8; enzyme activity, inhibitor; 1 µM): 0%
Cn1cc(-c2cccc(N3CCc4c(sc5c4CC(C)(C)C5)C3=O)c2CO)cc(Nc2ccncn2)c1=O — inhibition (PRKCA; enzyme activity, inhibitor; 1 µM): 5%
C#Cc1n[nH]c2c(-c3cn(C(C)c4ccccn4)c(=O)[nH]c3=O)cc(F)cc12 (stereo not drawn) — inhibition (Tyrosine-protein kinase Yes (YES1, Homo sapiens, UniProt P07947); enzyme activity, inhibitor; 1 µM): -0.2%
Cn1cc(-c2cc(F)cc(N3CCn4c(cc5c4CCCC5)C3=O)c2CO)cc(Nc2ccc(N3CCN(C4COC4)CC3)cn2)c1=O — inhibition (Testis-specific serine/threonine-protein kinase 2 (TSSK2, Homo sapiens, UniProt Q96PF2); enzyme activity, inhibitor; 0.1 µM): 17%
C#Cc1n[nH]c2c(-c3cn([C@@H](C)c4ccccc4)c(=O)[nH]c3=O)cc(F)cc12 — inhibition (PRKCA; enzyme activity, inhibitor; 0.1 µM): 9.6%
C[C@H](C(=O)N[C@H]1COc2ccccc2[C@@H]1S(C)(=O)=O)c1ccc(F)cc1 — inhibition (TACR2; cell-free assay; 10 µM): -21%
COc1cc(Nc2ncc(F)c(Nc3ccc4c(n3)NC(=O)C(C)(C)O4)n2)cc(OC)c1OC — inhibition (Cyclin-dependent kinase 11B (CDK11B, Homo sapiens, UniProt P21127); binding, competition with immobilised ligand; 10 µM): 0%
N=C(N)c1ccc2cc(OC(=O)c3ccc(N=C(N)N)cc3)ccc2c1 — inhibition (Dipeptidyl peptidase 8; enzyme activity, inhibitor; 10 µM): 8%
O=c1ccc2cc3ccoc3cc2o1 — inhibition (HDAC8; enzyme activity, inhibitor; 10 µM): 30.7%
CCOC(=O)c1ccc(OC(=O)CCCCCNC(=N)N)cc1 — inhibition (Dipeptidyl peptidase 8; enzyme activity, inhibitor; 10 µM): 13%
COCc1c(-c2cc3cc(C)cc(OC)c3s2)c2c(N)ncnn2c1CN1CCNC(=O)C1 — inhibition (Nitric oxide synthase 1 (Nos1, Rattus norvegicus, UniProt P29476); enzyme activity, inhibitor; 10 µM): -8%
CN(C)C(=O)COC(=O)Cc1ccc(OC(=O)c2ccc(NC(=N)N)cc2)cc1 — inhibition (Ubiquitin carboxyl-terminal hydrolase 8 (USP8, Homo sapiens, UniProt P40818); enzyme activity, inhibitor; 10 µM): 0%
COc1c2ccoc2cc2oc(=O)ccc12 — inhibition (HDAC8; enzyme activity, inhibitor; 10 µM): 34.4%
